48 sequences from the EternaBench riboswitch data can be followed below.

This data set relates to MS2 coat protein. The data set can be described thus: apparent Kd, MS2 coat protein; higher = weaker binding; RNA-MaP array; FMN 200 µM where present. An outline of the steps:
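The apparent Kd is reported as the median of filtered per-cluster binding-curve fits. To get these curves, designs transcribed by stalled E. coli RNA polymerase on Illumina sequencing-chip clusters were titrated with SNAP-549-labelled MS2 coat protein from 0.7 or 1.5 nM, doubling to 3 µM. Titrations were run without and then with constant ligand in 100 mM Tris-HCl pH 7.5, 80 mM KCl, 4 mM MgCl2, BSA, DTT, yeast tRNA and Tween-20, and green signal was normalised to red-channel RNA signal and control-cluster median Fmax.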

The mark [1] stands for this setting: designed as: ON switch for flavin mononucleotide, no ligand.
Where [2] appears, read: ligand present: flavin mononucleotide, designed as: ON switch for flavin mononucleotide.
[3] abbreviates: designed as: OFF switch for flavin mononucleotide, no ligand.
Setting [4] is: ligand present: flavin mononucleotide, designed as: OFF switch for flavin mononucleotide.

In the case of “CGAAGUAGCACAGGAUAUCAUACAUGAGGAUCACCCAUGUCAAGAAACAAAUGAGAAGGGUGCAGACGGUGUUGGAGCUGUUGC”, the “apparent Kd” value under setting [1] was determined as 192 nM and the “apparent Kd” value under setting [2] was 26.6 nM.
Consider “GUACCUUAUGAGAAGGCGGUCAUGAAACAUGAUCGAGGAUAUCAUGUAAACAUGAGGAUCACCCAUGUAUGGGUAUUAUGGUAA”, for which the “apparent Kd” value under setting [1] was 61.1 nM and the “apparent Kd” value under setting [2] was 11.2 nM.
Regarding “GUCACGAAUGUAGGAUAUCGAGUGGAAUACACUCGAGAAGGACAUGAGGAUCACCCAUGUACUAUGAAAGAUAAUAAACGUGAC”, the “apparent Kd” value is, setting by setting: under setting [3], 14.9 nM; under setting [4], 19.5 nM.
Turning to “UCAUUUAUUACAGGAUAUGUUAGUAUACAGUUGUUUGGUUAUUACUUAUUAACAGAAGGGUAGAACAUGAGGAUCACCCAUGUA”, the “apparent Kd” value amounted to 80.4 nM under setting [1] and 40.7 nM under setting [2].
The corresponding values for “AGUGUCAUCCAGAAGGCCUCAUUACAUGAGGAUCACCCAUGUAAUCGUGGGAGGAUAUGGAUGAUACAGCUACGUUUCGUAGCA” are 7.42 nM and 4.65 nM.
Consider “UGCCGCAACAACACGGCAUCACAUGAGGAUCACCCAUGUUCACAGGAUAUGCGAUAGCCAACGAAGCAGAAGGGUGAUUACUUA”, for which the “apparent Kd” value under setting [1] was 31.9 nM and the “apparent Kd” value under setting [2] was 215 nM.
For the sequence “GGAUAGGACAGAGGAUAUACGUGCUAGAGAUAUUAGCAAAAUUUCCUCACAUGAGGAUCACCCAUGUAGAAGGCUGUCCUAUCG”, the “apparent Kd” value runs as follows: under setting [3], 19.4 nM; under setting [4], 328 nM.
For “CGCUUCUUAGUCAGGAUAUUGUCUGCACAGGGUAGUAAGAAGGGACAUGAGGAUCACCCAUGUAUAACGGUACC”, in that order: 51.8 nM and 49.1 nM.
Regarding “GUAGCUAUUAAAGGAUAUUCAUACCGGAGACGGACAUGAGGAUCACCCAUGUGGCGAAAGCCUUGGGAGAAGGUUAUUAGCUAC”, the “apparent Kd” value under setting [1] is 452 nM and the “apparent Kd” value under setting [2] was determined as 17.7 nM.
For the sequence “GUCAGCUCGUGAGGAUAUACAACACUGCUUCGGCAGAGUAUUAAGAUCACAUGAGGAUCACCCAUGUAGAAGGCACGAGCUGAU”, the “apparent Kd” value worked out at 10.3 nM under setting [3] and 117 nM under setting [4].
The corresponding values for “AAUGUUUGAUUCCACUUAUACAUGAGGAUCACCCAUGUUAUCGAGGAUAUGCAUUAGAGCGUUUAGCAGAAGGCGAUGUAAUUG” are 7.41 nM and 20.3 nM.
“GAACGUGACAUGAGGAUCACCCAUGUUGCCUGAGCCAGGUCGUAGGAUAUCCUGUUGAUUAAUUUGGAGAAGGGCGACUGGGAG”: the “apparent Kd” value turned out to be 46.5 nM under setting [1] and 18.3 nM under setting [2].
Consider “UGUCGGAGCAGAGGAUAUUACAUGAGGAUCACCCAUGUACGAACCAAUAGCUGGAAACAGCAAUGUAAGAAGGCUGCUCCGACA”, for which the “apparent Kd” value reads like this: under setting [3], 11.3 nM; under setting [4], 79 nM.
“GGAGCACGCACAGGAUAUCCGGCGGCGCUCGUCGGAGAAGGGUGACAUGAGGAUCACCCAUGUACGUGCAACUCAGUUUGAGUG”: the “apparent Kd” value came out at 95.6 nM under setting [1] and 40.4 nM under setting [2].
As for “GCUAGUGCAGGAUAUGCGUGGGAUGUUAUCCAUUUUCAUCUACAUGAGGAUCACCCAUGUAGAAGGGCACCCUU”, the “apparent Kd” value runs as follows: under setting [3], 29.3 nM; under setting [4], 110 nM.
Regarding “GUUUCACAUGAGGAUCACCCAUGUGAGGAUAUGGAUUUGUUAACCGUAGUUAAUAGAUCCAGAAGGCGCGUGAU”, the “apparent Kd” value came to 62.4 nM under setting [3] and 68.2 nM under setting [4].
Take “AAUAUGUUGCAGAAGGCUAUGUUGUGGUAGUACCUCAUGACAUGAGGAUCACCCAUGUUUGUGUUGGAGGAUAUGCAAUAUAUU”: the “apparent Kd” value by setting is: under setting [3], 12.7 nM; under setting [4], 40.6 nM.
Regarding “AGAGCCUCGUGAGGAUAUACAUGAGGAUCACCCAUGUAAAUGGAAGAACGGAGGAAACUCCGAAUGUAGAAGGCACGAGGCUCA”, the “apparent Kd” value reads like this: under setting [3], 149 nM; under setting [4], 1240 nM.
The corresponding values for “UAUUAUCACGAAGGAUAUGCUGACAUGAGGAUCACCCAUGUAUGUAUAUUGGUCCAGCGUAUUUAGCAGAAGGUCGUGAGUAAA” are 45.4 nM and 73.5 nM.
As to “UUUUAACAUGAGGAUCACCCAUGUGAGGAUAUCGAAAUUUAUAUUUAUAUUUAUAAUUCGAGAAGGCACAUUUU”, the “apparent Kd” value under setting [3] amounted to 179 nM and the “apparent Kd” value under setting [4] was 141 nM.
The corresponding values for “UACAGACAUGAGGAUCACCCAUGUGAGGAUAUCGGUACCGAUGGCAUAAUCUGCUCGGCGAGAAGGCACAGUGU” are 28 nM and 48.4 nM.
As to “UCUCUGCGAGGAUAUACGUGCGCGCGCGCGCGCGCGCGCGUACAUGAGGAUCACCCAUGUAGAAGGCGCUCUGC”, the “apparent Kd” value under setting [3] amounted to 30.8 nM and the “apparent Kd” value under setting [4] came to 28.2 nM.
For “GUCAGCUCGUGAGGAUAUACAUGUGCUGGAGACAGCACUAUUAAAUUCACAUGAGGAUCACCCAUGUAGAAGGCACGAGCUGAU”, in that order: 15.2 nM and 18.6 nM.
For “UGAGCGACCACAGGAUAUACUUGAGAAGACCGAGUAGAAGGGUGGAAGAGCGUGCAGUGACAUGAGGAUCACCCAUGUGGUUGU”, the “apparent Kd” value under setting [1] turned out to be 107 nM and the “apparent Kd” value under setting [2] is 98.4 nM.
In the case of “CUUUUGUGAGGAUAUCAGUAGUAAUACAAUAGUAUUACUGCUGAGAAGGCACAUGAGGAUCACCCAUGUUCCUC”, the “apparent Kd” value is, setting by setting: under setting [3], 59.9 nM; under setting [4], 284 nM.
The corresponding values for “UUCGUGUAAGGAUAUACGACCCAUCCCAUUGGGAUGGACACGUAGAAGGUACAUGAGGAUCACCCAUGUGCUCC” are 27.3 nM and 135 nM.
For “CCAGCGUAUGUGAGGAUAUGCUGGUCCUUGGAUCAGCAGAAGGCACAUGAGGAUCACCCAUGUGAGAACGUUGG”, in that order: 26.5 nM and 187 nM.
For “UUAAAUCAUGUAGGAUAUGCAUGGCGAAGCUACGCAGAAGGACAUGAGGAUCACCCAUGUUCAAGCGUCUGAGUACAGAUGCAA”, in that order: 20.9 nM and 102 nM.
For the sequence “UAUAUGUGAGGAUAUCAGGUGUGCUAGCGAACUGGUACAUCUGAGAAGGCACAUGAGGAUCACCCAUGUAUCUU”, the “apparent Kd” value came to 27.7 nM under setting [3] and 105 nM under setting [4].
Take “AAGUGUGGAUGAGGAUAUCAGCUGUAACUGACGUCGACAUGAGGAUCACCCAUGUUGCUAUAGGGUGAGAAGGCAUUUGCGCAA”: the “apparent Kd” value is, setting by setting: under setting [1], 585 nM; under setting [2], 75.1 nM.
On to “GAACUAAAGCAUAGCUUUAGUCGUACAUGAGGAUCACCCAUGUAGGAUAUGGUAGGCAUAGCUUACUAGAAGGAUAGAGUGAUC”, for which the “apparent Kd” value under setting [3] came out at 294 nM and the “apparent Kd” value under setting [4] is 82.4 nM.
For “AAUUAUUUGUAGAAGGAAGGAGAUUUUGUAUUCUUAGGAUAUACUAUUACAUGAGGAUCACCCAUGUUUGUUGGGUUGCAAUGU”, in that order: 315 nM and 323 nM.
For “AGCCAAGCAGGAUAUGCACGUAAUAACAUGAGGAUCACCCAUGUGACCGAUUUAUAUUCUGCAGAAGGGCUUGGAU”, in that order: 29 nM and 118 nM.
In the case of “ACCUUACAUGAGGAUCACCCAUGUUAGGAUAUCUCGCUUUCGCUGUCACAGCGCAAGCAGAGAAGGGACACGGG”, the “apparent Kd” value is, setting by setting: under setting [3], 33.9 nM; under setting [4], 64.5 nM.
Regarding “UGUGCGUAUGUGAGGAUAUGCUGGUCCUUGGAUCAGCAGAAGGCACAUGAGGAUCACCCAUGUGGUGUCGUACU”, the “apparent Kd” value runs as follows: under setting [3], 296 nM; under setting [4], 25.7 nM.
Take “GAAGCAUGCAUUAACAUGAGGAUCACCCAUGUGAAAACACGUGAGGAUAUCGAUCUGAAGAAGAUCGAGAAGGCACCGUGCUAA”: the “apparent Kd” value is 8.87 nM under setting [1] and 7.62 nM under setting [2].
The corresponding values for “CGUGACGACAUAGGAUAUUGAUACAUGAGGAUCACCCAUGUCACCCAUUUAUCUCAAAUUGUUGACAAGAAGGAUGUGGUCACG” are 16.7 nM and 10.8 nM.
For “GCACGAGACUAAGGAUAUGGAGUGUCAACAUUAAACAUGAGGAUCACCCAUGUAAAGAGUACGAUUCAGAAGGUAGAGACGUGC”, in that order: 59.1 nM and 22.8 nM.
“AAACAUGAGGAUCACCCAUGUAAACGAGAAGGGCGAGAGAGUAGAGGAUAGGAGAAAGAUGAGUCGCAGGAUAUCGACCUCAUA”: the “apparent Kd” value turned out to be 16 nM under setting [1] and 17 nM under setting [2].
Take “AUCAGCUCGUCAGGAUAUACGUCACUGCGUCAGCAGUGUGGUAAGAUGACAUGAGGAUCACCCAUGUAGAAGGGACGAGCUGAU”: the “apparent Kd” value came out at 6.82 nM under setting [3] and 15.8 nM under setting [4].
The corresponding values for “ACGCCAAUCGAGAAGGGCCCAUGUGCUACGUCGGCAGGAUAUCGACAUGAGGAUCACCCAUGUUGGCGAUCCUUUUUGGCUAAC” are 147 nM and 212 nM.
For “GUACUGUAGUGAGGAUAUACGAGUUCGAUAGAACGGCGAUCCAUUUAUACAUGAGGAUCACCCAUGUAGAAGGCACUUCAGUAC”, the “apparent Kd” value came to 6.32 nM under setting [3] and 53.9 nM under setting [4].
Take “AGUGUCAUCGAGAAGGCCUCGACAUGAGGAUCACCCAUGUUGUAACAUGGGAGGAUAUCGAUGAUACAGCUACGUUUCGUAGCA”: the “apparent Kd” value was determined as 767 nM under setting [1] and 394 nM under setting [2].
Regarding “UUACUCAUGUAAGGAUAUGCAGCCGUUUCGGCUGCAGAAGGUACUAUAAUACAUGAGGAUCACCCAUGUCUAUUUAAUUUUUAC”, the “apparent Kd” value under setting [1] came to 42.6 nM and the “apparent Kd” value under setting [2] came out at 24.2 nM.
The corresponding values for “UGUUGUUCCGCAGGAUAUGUAUUAGAUUAUAAUACAGAAGGGCGAUAACAUGAGGAUCACCCAUGUGUGGACAAUAAGGAAGAG” are 602 nM and 81.2 nM.
As for “CGUGACUCAGGAUAUCUAUAGUGUCACAUGAGGAUCACCCAUGUCCAGCGAAAGCUGGAGGGAGAAGGGAGUCACG”, the “apparent Kd” value stood at 96.7 nM under setting [3] and 39.9 nM under setting [4].
As for “GGGAGUGGAGGGAAUAACAUGAGGAUCACCCAUGUAUGGGAGAGAAGGCAGGUUGGAGGGCGAUCUGAGGAUAUUUAGACUCUU”, the “apparent Kd” value reads like this: under setting [1], 19.9 nM; under setting [2], 13.5 nM.
“AAUCCACAUGAGGAUCACCCAUGUGAGGAUAUGUCCAUAUUCGGCAAAUCGGAUAUGGACAGAAGGCACAUAAA”: the “apparent Kd” value runs as follows: under setting [3], 32.9 nM; under setting [4], 87.1 nM.

What is called apparent Kd is a dissociation constant that holds for the conditions of the assay.
